Laboratory results: ChEMBL document CHEMBL4052637, “Discovery and Characterization of R/S-N-3-Cyanophenyl-N'-(6-tert-butoxycarbonylamino-3,4-dihydro-2,2-dimethyl-2H-1-benzopyran-4-yl)urea, a New Histone Deacetylase Class III Inhibitor Exerting Antiproliferative Activity against Cancer Cell Lines” (J Med Chem, 2017)
Active and inactive are the calls of the source. The rule behind the calls is not given here.

Tests used:
[1] = target: T1, NAD-dependent protein deacetylase sirtuin-1 (Homo sapiens) (UniProt Q96EB6); test: Inhibition of SIRT1 in human U373 cells assessed as increase of histone H4 acetylation at 2 uM after 8 hrs by Western blotting method relative to control; assay type: cell-based
T1 sequence (whole entry): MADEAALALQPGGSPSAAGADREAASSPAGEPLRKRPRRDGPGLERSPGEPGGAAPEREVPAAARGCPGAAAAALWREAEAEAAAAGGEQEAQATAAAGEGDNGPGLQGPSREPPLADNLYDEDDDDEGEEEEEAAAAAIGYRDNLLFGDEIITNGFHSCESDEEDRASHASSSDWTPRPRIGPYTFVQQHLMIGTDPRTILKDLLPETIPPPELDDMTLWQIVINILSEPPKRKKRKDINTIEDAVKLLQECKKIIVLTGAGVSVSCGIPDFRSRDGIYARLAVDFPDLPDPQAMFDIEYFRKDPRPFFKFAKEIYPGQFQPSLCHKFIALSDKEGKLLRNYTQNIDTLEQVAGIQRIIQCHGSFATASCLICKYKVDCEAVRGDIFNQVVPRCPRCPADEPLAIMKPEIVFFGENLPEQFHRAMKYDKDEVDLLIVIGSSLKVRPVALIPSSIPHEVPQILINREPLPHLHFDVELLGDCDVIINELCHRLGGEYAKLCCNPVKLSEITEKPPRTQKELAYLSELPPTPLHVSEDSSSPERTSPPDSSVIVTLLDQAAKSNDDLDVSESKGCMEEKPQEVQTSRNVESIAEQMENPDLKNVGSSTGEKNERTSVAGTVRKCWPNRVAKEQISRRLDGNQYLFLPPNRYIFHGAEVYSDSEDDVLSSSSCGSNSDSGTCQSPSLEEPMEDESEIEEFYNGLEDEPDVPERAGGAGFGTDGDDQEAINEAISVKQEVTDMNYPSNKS

[2] = target: T1, NAD-dependent protein deacetylase sirtuin-1 (Homo sapiens); test: Inhibition of SIRT1 in human Hs683 cells assessed as increase of histone H4 acetylation at 2 uM after 8 hrs by Western blotting method relative to control; assay type: cell-based
[3] = target: T2, NAD-dependent protein deacetylase sirtuin-2 (Homo sapiens) (UniProt Q8IXJ6); test: Inhibition of SIRT2 in human U373 cells assessed as increase of alpha-tubulin acetylation at 2 uM after 8 hrs by Western blotting method relative to control; assay type: cell-based
T2 sequence (whole entry): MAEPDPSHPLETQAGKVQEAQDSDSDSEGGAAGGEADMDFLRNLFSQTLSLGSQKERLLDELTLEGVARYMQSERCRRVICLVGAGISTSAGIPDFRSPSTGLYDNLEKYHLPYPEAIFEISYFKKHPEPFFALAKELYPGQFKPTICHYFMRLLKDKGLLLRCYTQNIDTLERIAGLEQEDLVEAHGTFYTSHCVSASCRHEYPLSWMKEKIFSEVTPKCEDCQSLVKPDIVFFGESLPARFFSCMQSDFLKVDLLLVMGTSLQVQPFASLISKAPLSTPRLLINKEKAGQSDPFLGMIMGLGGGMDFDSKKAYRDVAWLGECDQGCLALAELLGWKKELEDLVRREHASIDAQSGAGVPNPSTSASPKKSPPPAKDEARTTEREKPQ

[4] = target: T2, NAD-dependent protein deacetylase sirtuin-2 (Homo sapiens); test: Inhibition of SIRT2 in human Hs683 cells assessed as increase of alpha-tubulin acetylation at 2 uM after 8 hrs by Western blotting method relative to control; assay type: cell-based
[5] = tested on: Hs 683; test: Cell cycle arrest in human Hs683 cells assessed as accumulation at sub-G1 phase at 2 uM after 24 to 48 hrs by propidium iodide staining-based flow cytometry; assay type: functional
Procedure, shortened: (§1)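 Cells were exposed to compound at the IC50 for each line from the 72 h MTT assay, or to a reference HDAC inhibitor at 2 μM. Cell cycle distribution was analyzed after 24 and 48 h. Results are mean ± SD of three independent experiments, with p values against control cells.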

[6] = tested on: U-373MG ATCC; test: Cell cycle arrest in human U373 cells assessed as accumulation at sub-G1 phase at 2 uM after 24 to 48 hrs by propidium iodide staining-based flow cytometry; assay type: functional; procedure, shortened: as §1
[7] = tested on: Hs 683; test: Cell cycle arrest in human Hs683 cells assessed as accumulation at G1 phase at 2 uM after 24 to 48 hrs by propidium iodide staining-based flow cytometry; assay type: functional; procedure, shortened: as §1

## O=C(CCCCCCC(=O)Nc1ccccc1)NO
[1]
  fold change (FC): 7.9
[2]
  fold change (FC): 12.6
[3]
  fold change (FC): 18.6
[4]
  fold change (FC): 18.7
[5]
  Activity: Active
[6]
  Activity: Active
[7]
  Activity: Active
